Test results: ChEMBL document CHEMBL3734708, “Synthesis, cytotoxicity and antiviral evaluation of new series of imidazo[4,5-g]quinoline and pyrido[2,3-g]quinoxalinone derivatives” (Eur J Med Chem, 2015)
pEC50: −log10 of the molar value.

What was measured:
[1] = tested on: Vesicular stomatitis virus; assay: Antiviral activity against VSV Indiana ATCC VR-158 infected in african green monkey Vero-76 cells after 2 days by plaque reduction assay; type: functional, organism-based; settings: Indiana ATCC VR-158, Vero 76, 48 h
[2] = Cytotoxicity against MDBK cells assessed as reduction in cell viability after 72 hrs by MTT assay; type: cell-based, Bos taurus; settings: cattle
Method in brief: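 MDBK cells seeded at 6 × 10^5 cells/mL in MEM-E with L-glutamine, 1 mM sodium pyruvate, kanamycin and 10% horse serum. Mock-infected cultures held with serial compound dilutions at 37 °C, 5% CO2. MTT viability read after 72 h. 50% cytotoxic concentration from linear regression as % of untreated controls. Three independent determinations.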

[3] = tested on: Respiratory syncytial virus; assay: Antiviral activity against RSVA2 ATCC VR-1540 infected in african green monkey Vero-76 cells after 5 days by plaque reduction assay; type: functional, organism-based; settings: human respiratory syncytial virus, A2 ATCC VR-1540, Vero 76, 120 h
Coxsackievirus B5 = assay: Antiviral activity against CVB-5 virus Faulkner ATCC VR-185 infected in african green monkey Vero-76 cells after 3 days by plaque reduction assay; type: functional, organism-based; settings: Enterovirus B, Faulkner ATCC VR-185, Vero 76, 72 h
[4] = Cytotoxicity against human MT4 cells assessed as reduction in cell proliferation after 96 hrs by MTT assay; type: cell-based
Method in brief: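 MT-4 cells in exponential growth seeded at 1 × 10^5 cells/mL in RPMI-1640 with 10% FBS and penicillin/streptomycin. Cultured with serial compound dilutions at 37 °C, 5% CO2. MTT viability after 96 h. CC50 by linear regression against untreated controls. Mean of three independent determinations.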

[5] = tested on: Human poliovirus 1 strain Sabin; assay: Antiviral activity against Human poliovirus 1 strain Sabin 1 virus infected in african green monkey Vero-76 cells after 2 days by plaque reduction assay; type: functional, organism-based; settings: Enterovirus C, 1, Vero 76, 48 h
[6] = Cytotoxicity against BHK21 cells assessed as reduction in cell viability after 72 hrs by MTT assay; type: cell-based, Mesocricetus auratus, BHK-21; settings: hamster
Method in brief: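 BHK cells seeded at 1 × 10^6 cells/mL in MEM-E with L-glutamine, 1 mM sodium pyruvate, kanamycin and 10% FBS. Mock-infected cells exposed to serial dilutions of compound at 37 °C, 5% CO2, run in parallel with the antiviral assays. Viability by MTT at 72 h. CC50 by linear regression vs untreated controls. Mean of three independent determinations.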

[7] = tested on: Mammalian orthoreovirus 1; assay: Antiviral activity against Reovirus 1 ATCC VR- 214 infected in BHK21 cells assessed as protection against virus-induced cytopathic effect after 3 or 4 days by MTT assay; type: functional, cell-based; settings: Mammalian orthoreovirus 1, ATCC VR- 214, BHK-21
Method in brief: (§1)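 BHK-21 (YFV, Reo-1) or MDBK (BVDV) cells seeded at 5 × 10^4 or 3 × 10^4 cells/well and grown overnight to confluence. Monolayers infected at m.o.i. 0.01 in maintenance medium (MEM-Earle, 0.5% inactivated FBS). Serial compound dilutions added 2 h after infection; 37 °C for 3-4 days. Viability read by MTT. EC50 by linear regression versus untreated controls; mean of three determinations.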

[8] = Cytotoxicity against african green monkey Vero 76 cells assessed as reduction in cell viability after 48 to 96 hrs by MTT assay; type: cell-based; settings: chlorocebus sabaeus
Method in brief: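 Vero-76 cells plated at 4 × 10^5 cells/mL in D-MEM with L-glutamine, kanamycin and 10% FBS. Incubated with serial dilutions of test compounds at 37 °C, 5% CO2 for 48-96 h. Viability by MTT. CC50 by linear regression relative to untreated cells. Mean of three independent runs.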

[9] = tested on: Bovine viral diarrhea virus 1; assay: Antiviral activity against BVDV NADL ATCC VR-534 infected in MDBK cells assessed as protection against virus-induced cytopathic effect after 3 or 4 days by MTT assay; type: functional, organism-based; settings: Bovine viral diarrhea virus isolates and strains, NADL ATCC VR-534, MDBK; method in brief: as §1
Yellow fever virus = assay: Antiviral activity against YFV 17-D vaccine (Stamaril Pasteur J07B01) infected in BHK21 cells assessed as protection against virus-induced cytopathic effect after 3 or 4 days by MTT assay; type: functional, organism-based; settings: BHK-21; method in brief: as §1
Human alphaherpesvirus 1 = assay: Antiviral activity against HSV-1 KOS ATCC VR- 1493 infected in african green monkey Vero-76 cells after 3 days by plaque reduction assay; type: functional, organism-based; settings: Human alphaherpesvirus 1, KOS ATCC VR1493, Vero 76, 72 h
[10] = tested on: Human immunodeficiency virus 1; assay: Antiviral activity against HIV-1 3B infected in human MT4 cells assessed as protection against virus-induced cytopathic effect after 4 days by MTT assay; type: functional, organism-based; settings: Human immunodeficiency virus 1, 3B, MT4, 96 h
Method in brief: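 MT-4 cells (1 × 10^4/well in RPMI) with or without serial compound dilutions, infected with HIV-1 at 100 CCID50 (m.o.i. 0.01). After 4 days at 37 °C, protection from cytopathogenicity read by MTT. EC50 by linear regression versus untreated controls; mean of three independent determinations.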

Vaccinia virus = assay: Antiviral activity against VV Elstree ATCC VR-1549 infected in african green monkey Vero-76 cells after 3 days by plaque reduction assay; type: functional, organism-based; settings: Orthopoxvirus vaccinia, Elstree ATCC VR-1549, Vero 76, 72 h

SMILES	pEC50 [1]	CC50 at 72 h [2] [µM]	pEC50 [3]	pEC50 (Coxsackievirus B5)	CC50 at 96 h [4] [µM]	pEC50 [5]	CC50 at 72 h [6] [µM]	pEC50 [7]	CC50 [8] [µM]	pEC50 [9]	pEC50 (Yellow fever virus)	pEC50 (Human alphaherpesvirus 1)	pEC50 [10]	pEC50 (Vaccinia virus)
c1csc(-c2nc3cc4cccnc4cc3n2C2CCCCC2)c1	< 4.82	> 100	< 4.82	< 4.82	18	< 4.82	45	< 4.35	15	4.19	< 4.35	< 4.82	< 4.74	< 4.82
N#CCn1c(=O)c(-c2ccccc2)nc2c(Cl)c3ncccc3cc21	< 4.05	> 100	< 4.05	< 4.05	> 100	< 4.05	> 100	< 4.00	90	< 4.00	< 4.00	< 4.05	< 4.00	< 4.05
Cn1c(=O)c(-c2cccs2)nc2c(Cl)c3ncccc3cc21	< 4.00	> 100	< 4.00	< 4.00	> 100	< 4.00	> 100	< 4.00	> 100	5.70	< 4.00	< 4.00	< 4.00	< 4.00
CC(C)c1nc2c(Cl)c3ncccc3cc2n(C)c1=O	< 4.00	> 100	< 4.00	< 4.00	> 100	< 4.00	> 100	< 4.00	> 100	< 4.00	< 4.00	< 4.00	< 4.00	< 4.00
C#C[C@@]1(O)[C@H](O)[C@@H](CO)O[C@H]1n1ccc(N)nc1=O [2'-ETHYNYL-D-CYTIDINE]	–	–	4.64	< 4.00	–	4.57	–	–	–	–	–	–	–	–
COc1nc2cc3cccnc3c(Cl)c2nc1-c1ccccc1	< 4.00	> 100	5.05	< 4.00	> 100	4.14	> 100	4.68	> 100	5.40	< 4.00	< 4.00	< 4.00	< 4.00
O=c1cnn([C@@H]2O[C@H](CO)[C@@H](O)[C@H]2O)c(=O)[nH]1 [6-AZAURIDINE]	5.92	–	–	≤ 4.90	–	–	–	–	–	–	–	–	–	–
Cn1c(=O)c(-c2ccccc2)nc2c(Cl)c3ncccc3cc21	< 4.00	> 100	< 4.00	4.77	> 100	4.42	> 100	< 4.00	> 100	4.80	< 4.00	< 4.00	< 4.00	< 4.00
O=c1c(-c2ccccc2)nc2cc3cccnc3c(Cl)c2n1CC1CCCCC1	< 4.70	50	< 4.70	< 4.70	23	< 4.70	15	< 4.82	20	5.40	< 4.82	< 4.70	< 4.64	< 4.70
Nc1ccn(C[C@@H](CO)OCP(=O)(O)O)c(=O)n1 [CIDOFOVIR]	–	–	–	< 4.00	–	–	–	–	–	–	–	–	–	4.72
